The record followed here is ChEMBL document CHEMBL2440017, “Discovery of a potent, selective, and orally bioavailable histamine H3 receptor antagonist SAR110068 for the treatment of sleep-wake disorders” (Bioorg Med Chem Lett, 2013).

Molecules are shown by their SMILES.

A short description of data set [1]: Elimination half life in OF1 mouse brain at 2 mg/kg, iv. The format is ADME, organism-based. Also on record: dose 2 mg/kg, route intravenous. The following applies: read-out: beta t1/2 (converted). In short, it runs like this: (§1)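 Male OF1 mice or male Sprague-Dawley rats, single 2 mg/kg i.v. dose. Mouse vehicle 50% 1-methyl-2-pyrrolidinone in saline at 1.0 mg/mL; rat vehicle saline at 0.5 mg/mL. Plasma and brain levels followed over time; AUC0-inf, t1/2 and clearance derived from exposure. Brain/plasma ratio uses i.v. AUC0-inf.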

A short description of data set [2]: Metabolic stability in rabbit microsomes. The format is ADME, Oryctolagus cuniculus, Microsome. The essentials: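 Percentage biotransformation measured in vitro in liver microsomes of each species.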
The nature of data set [3]: AUC in OF1 mouse brain at 10 mg/kg, po. The format is ADME, organism-based. Details: dose 10 mg/kg, route oral. The essentials:
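Oral gavage at 10 mg/kg to male OF1 mice (vehicle 5% DMSO/0.5% MC/0.2% Tween80, 1.0 mg/mL) or male Sprague-Dawley rats (vehicle 0.5% MC/0.2% Tween80, 1.0 mg/mL). Plasma and brain exposure and half-life determined.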

Data set [4] can be described thus: Oral bioavailability in Sprague-Dawley rat plasma at 10 mg/kg. The format is ADME, organism-based. In short, it runs like this: (§2)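 Male Sprague–Dawley rats received 2 mg/kg i.v. (0.5 mg/mL in saline) or 10 mg/kg p.o. (1.0 mg/mL in 0.5% MC/0.2% Tween80). Plasma and brain AUC0-inf were measured, and the B/P ratio was calculated from i.v. AUC0-inf.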
The nature of data set [5]: AUC (0 to infinity) in OF1 mouse brain at 2 mg/kg, iv. The format is ADME, organism-based. Also on record: time infinity, dose 2 mg/kg, route intravenous. In short, it runs like this:
as §1

The nature of data set [6]: Elimination half life in Sprague-Dawley rat brain at 2 mg/kg, iv. The format is ADME, organism-based. The following applies: read-out: beta t1/2 (converted). Also on record: dose 2 mg/kg, route intravenous. The essentials:
as §1

Data set [7] in a line: Elimination half life in Sprague-Dawley rat plasma at 2 mg/kg, iv. The format is ADME, organism-based. Particulars: read-out: beta t1/2 (converted). Details: dose 2 mg/kg, route intravenous. In short, it runs like this: as §1
A short description of data set [8]: Volume of distribution in Sprague-Dawley rat plasma at 2 mg/kg, iv. The format is ADME, organism-based. Also on record: dose 2 mg/kg, route intravenous. The essentials:
as §2

In the case of `Cc1cc(N2CC[C@H](N3CCC[C@@H]3C)C2)ccc1NC(=O)C1CCOCC1`, the half-life in data set [1] is 0.83 h; in data set [6], 3.6 h; in data set [7] it was 4.3 h. Also, in data set [2], the Stability entry was “Stable”. Also, in data set [3], the AUC worked out at 1200 ng·h/mL. Also, the bioavailability in data set [4] is 80%. This compound also returned an AUC(0-inf) in data set [5] of 380 ng·h/mL. Also, in data set [8], the Vd stood at 3.1 L/kg.
